Experimental data: publication PMC7551138 (Alzheimer's & Dementia : Translational Research & Clinical …, 2020)

Assays:
Format in all cases: in vivo, human
healthy elderly subjects [1] = test: PK‐PD analysis, nonlinear mixed‐effect modeling of adaptive tracking
Method in brief: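 Nonlinear mixed-effects PK-PD modelling used plasma and CSF data from this study plus earlier first-in-human data. Oral comparator data were dose-corrected. […] models linked plasma concentration of the active cleavage product to adaptive tracking, testing direct-effect, turnover and effect-compartment forms. Inter-individual and inter-occasion variability were assessed. Covariates were added stepwise at p<0.01, then removed by backward elimination at p<0.001. Emax and EC50 (mg/L) are given with 95% CI.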

healthy elderly subjects [2] = test: Monitoring of treatment‐emergent adverse events
Method in brief: (§1)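 Randomised, double-blind, placebo-controlled trial in healthy subjects aged ≥65 (n=48; 12 active:4 placebo per cohort, placebos pooled). Intranasal test compound 5.5, 11 or 22 mg or 0.9% NaCl b.i.d. for 7 days, 6 h between doses. The 11 mg active subjects later got one open-label oral 16 mg dose of the parent drug. Safety was tracked by TEAEs, nasal examination, vital signs, ECG and safety bloods.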

healthy elderly subjects [3] = test: Pharmaco‐electroencephalography; conditions: for EEG Delta Fz‐Cz closed (uV^2/Hz) / EEG Delta Fz‐Cz open (uV^2/Hz) / EEG Delta Pz‐O1 closed (uV^2/Hz) / EEG Delta Pz‐O1 open (uV^2/Hz) / EEG Delta Pz‐O2 closed (uV^2/Hz) / EEG Delta Pz‐O2 open (uV^2/Hz): vs placebo, mean (confidence interval)
Method in brief: (§2)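 NeuroCart tests were repeated over time during the 7-day b.i.d. intranasal dosing: eye movements, N-back with 3 working-memory-load conditions, pharmaco-EEG, and 100-mm VAS (Bond and Lader mood/alertness/calmness; nausea). In the 22 mg cohort, EEG at 30 min and 3 h post-dose was dropped. Analysis was mixed-model ANOVA (treatment, time, treatment×time fixed; subject random; baseline covariate), giving LSM difference versus placebo with CI.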

healthy elderly subjects [4] = test: Visual analogue scales; conditions: vs placebo, mean (confidence interval)
Method in brief: as §2

healthy elderly subjects [5] = test: Vital signs; conditions: for Diastolic BP supine / Pulse Rate supine / Systolic BP supine: vs placebo, mean (confidence interval)
Method in brief: as §1

[6] = 5.5 mg b.i.d. intranasal, within 24 hours after first administration, dosing day 1
[7] = 22 mg b.i.d. intranasal, within 24 hours after first administration, dosing day 1
[8] = 5.5 mg b.i.d. intranasal 7 days

SMILES: COc1ccc2c3c1O[C@H]1C[C@@H](OC(=O)c4ccccc4)C=C[C@@]31CCN(C)C2 [Gln‐1062]
- maximum increase (Emax) of adaptive tracking (healthy elderly subjects [1]; direct effect model on galantamine plasma concentration, 95% CI 1.15–5.90): 1.91
- concentration resulting in half of the maximum (EC50), adaptive tracking (healthy elderly subjects [1]; galantamine plasma concentration, direct effect model, by drug dosed): 0.0231 µg/mL
- TEAEs within 24 hours: All gastrointestinal disorders (healthy elderly subjects [2]; [6]): 1 (8.3) number of subjects (percentage
- TEAEs within 24 hours: Any events (healthy elderly subjects [2]; [6]): 7 (58.3) number of subjects (percentage
- TEAEs within 24 hours: Nausea (healthy elderly subjects [2]; [6]): 1 (8.3) number of subjects (percentage
- TEAEs within 24 hours: Vomiting (healthy elderly subjects [2]; [6]): 1 (8.3) number of subjects (percentage
- TEAEs within 24 hours: Any events (healthy elderly subjects [2]; 11 mg b.i.d. intranasal, within 24 hours after first administration, dosing day 1): 12 (100.0) number of subjects (percentage
- TEAEs within 24 hours: All gastrointestinal disorders (healthy elderly subjects [2]; [7]): 6 (50.0) number of subjects (percentage
- TEAEs within 24 hours: Any events (healthy elderly subjects [2]; [7]): 12 (100.0) number of subjects (percentage
- TEAEs within 24 hours: Diarrhea (healthy elderly subjects [2]; [7]): 2 (16.7) number of subjects (percentage
- TEAEs within 24 hours: Nausea (healthy elderly subjects [2]; [7]): 5 (41.7) number of subjects (percentage
- TEAEs within 24 hours: Vomiting (healthy elderly subjects [2]; [7]): 3 (25.0) number of subjects (percentage
- intensity of TEAEs (healthy elderly subjects [2]; 5.5 to 22 mg b.i.d., 7 days): mild or moderate
- serious adverse events (healthy elderly subjects [2]; 5.5 to 22 mg b.i.d., 7 days): no serious adverse events
- safety and tolerability (healthy elderly subjects [2]; up to 22 mg b.i.d. intranasal for 7 days): safe and well tolerated
- EEG Delta Fz‐Cz closed (uV^2/Hz) (healthy elderly subjects [3]; [8]): −1.8% (−30.4%, 38.5%) P = 0.9140
- EEG Delta Fz‐Cz open (uV^2/Hz) (healthy elderly subjects [3]; [8]): −13.6% (−35.0%, 14.8%) P = 0.3010
- EEG Delta Pz‐O1 closed (uV^2/Hz) (healthy elderly subjects [3]; [8]): −3.1% (−36.1%, 46.9%) P = 0.8765
- EEG Delta Pz‐O1 open (uV^2/Hz) (healthy elderly subjects [3]; [8]): −12.9% (−39.4%, 25.1%) P = 0.4391
- EEG Delta Pz‐O2 closed (uV^2/Hz) (healthy elderly subjects [3]; [8]): −13.4% (−39.2%, 23.5%) P = 0.4151
- EEG Delta Pz‐O2 open (uV^2/Hz) (healthy elderly subjects [3]; [8]): 3.1% (−23.8%, 39.4%) P = 0.8382
- EEG Delta Fz‐Cz closed (uV^2/Hz) (healthy elderly subjects [3]; 11 mg b.i.d. intranasal 7 days): −14.8% (−37.6%, 16.4%) P = 0.3023
- EEG Delta Fz‐Cz open (uV^2/Hz) (healthy elderly subjects [3]; 11 mg b.i.d. intranasal 7 days): −2.5% (−25.2%, 27.0%) P = 0.8435
- EEG Delta Pz‐O1 closed (uV^2/Hz) (healthy elderly subjects [3]; 11 mg b.i.d. intranasal 7 days): −12.4% (−41.5%, 31.2%) P = 0.5079
- EEG Delta Pz‐O1 open (uV^2/Hz) (healthy elderly subjects [3]; 11 mg b.i.d. intranasal 7 days): −5.4% (−33.6%, 34.6%) P = 0.7474
- EEG Delta Pz‐O2 closed (uV^2/Hz) (healthy elderly subjects [3]; 11 mg b.i.d. intranasal 7 days): −0.4% (−28.5%, 38.7%) P = 0.9799
- EEG Delta Pz‐O2 open (uV^2/Hz) (healthy elderly subjects [3]; 11 mg b.i.d. intranasal 7 days): 3.7% (−21.2%, 36.6%) P = 0.7851
- EEG delta power at the frontal and parietal locations (healthy elderly subjects [3]; 22 mg): significantly decreased
- EEG Delta Fz‐Cz closed (uV^2/Hz) (healthy elderly subjects [3]; 22 mg b.i.d. intranasal 7 days): −19.8% (−35.7%,−0.1%) P = 0.0495
- EEG Delta Fz‐Cz open (uV^2/Hz) (healthy elderly subjects [3]; 22 mg b.i.d. intranasal 7 days): −30.1% (−48.3%,−5.3%) P = 0.0235
- EEG Delta Pz‐O1 closed (uV^2/Hz) (healthy elderly subjects [3]; 22 mg b.i.d. intranasal 7 days): −27.4% (−46.1%,−2.1%) P = 0.0369
- EEG Delta Pz‐O1 open (uV^2/Hz) (healthy elderly subjects [3]; 22 mg b.i.d. intranasal 7 days): −29.1% (−45.3%,−8.0%) P = 0.0126
- EEG Delta Pz‐O2 closed (uV^2/Hz) (healthy elderly subjects [3]; 22 mg b.i.d. intranasal 7 days): −21.5% (−35.1%, −5.0%) P = 0.0154
- EEG Delta Pz‐O2 open (uV^2/Hz) (healthy elderly subjects [3]; 22 mg b.i.d. intranasal 7 days): −16.5% (−33.4%, 4.8%) P = 0.1128
- VAS Alertness (healthy elderly subjects [4]; [8]): −1.09 (−3.74, 1.57) P = 0.4134 mm
- VAS Calmness (healthy elderly subjects [4]; [8]): 0.44 (−2.59, 3.48) P = 0.7694 mm
- VAS Mood (healthy elderly subjects [4]; [8]): −0.92 (−3.98, 2.13) P = 0.5462 mm
- VAS Alertness (healthy elderly subjects [4]; 11 mg b.i.d. intranasal 7 days): 0.63 (−2.15, 3.41) P = 0.6514 mm
- VAS Calmness (healthy elderly subjects [4]; 11 mg b.i.d. intranasal 7 days): 0.27 (−2.86, 3.40) P = 0.8615 mm
- VAS Mood (healthy elderly subjects [4]; 11 mg b.i.d. intranasal 7 days): −0.49 (−3.59, 2.62) P = 0.7530 mm
- VAS Alertness (healthy elderly subjects [4]; 22 mg b.i.d. intranasal 7 days): −0.21 (−2.86, 2.44) p = 0.8735 mm
- VAS Calmness (healthy elderly subjects [4]; 22 mg b.i.d. intranasal 7 days): 0.44 (−2.61, 3.49) P = 0.7734 mm
- VAS Mood (healthy elderly subjects [4]; 22 mg b.i.d. intranasal 7 days): −0.68 (−3.66, 2.29) P = 0.6455 mm
- Diastolic BP supine (healthy elderly subjects [5]; [8]): 2.5 (−0.6, 5.6) P = 0.1105 mmHg
- Pulse Rate supine (healthy elderly subjects [5]; [8]): −2.5 (−6.4, 1.4) P = 0.2044 bpm
- Systolic BP supine (healthy elderly subjects [5]; [8]): 5.0 (−0.3, 10.4) P = 0.0644 mmHg
- Diastolic BP supine (healthy elderly subjects [5]; 11 mg b.i.d. intranasal 7 days): 0.9 (−2.2, 4.1) P = 0.5566 mmHg
- Pulse Rate supine (healthy elderly subjects [5]; 11 mg b.i.d. intranasal 7 days): −1.0 (−4.9, 2.9) P = 0.6030 bpm
- Systolic BP supine (healthy elderly subjects [5]; 11 mg b.i.d. intranasal 7 days): 1.2 (−4.1, 6.5) P = 0.6528 mmHg
- Diastolic BP supine (healthy elderly subjects [5]; 22 mg b.i.d. intranasal 7 days): 1.2 (−1.9, 4.3) P = 0.4437 mmHg
- Pulse Rate supine (healthy elderly subjects [5]; 22 mg b.i.d. intranasal 7 days): 0.5 (−3.5, 4.4) P = 0.8169 bpm
- Systolic BP supine (healthy elderly subjects [5]; 22 mg b.i.d. intranasal 7 days): 1.8 (−3.6, 7.2) P = 0.5098 mmHg
- effect on the pulse rate (healthy elderly subjects [5]; all dose levels): No statistically significant effect
